According to ChEMBL document CHEMBL4680069, “Itaconate is a covalent inhibitor of the Mycobacterium tuberculosis isocitrate lyase” (RSC Med Chem, 2021):
Active and inactive are the calls of the source. No cut-off for these calls is given here.

Columns and labels:
[1] = Covalent inhibition of wild type N-terminal polyhis-tagged TEV protease cleavage site fused Mycobacterium tuberculosis ICL1 expressed in Escherichia coli BL21 (DE3) using DL-isocitrate as substrate measured after 1 hr by UV-Vis spectrophotometric analysis
How it was run: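 Recombinant ICL1 at 20 nM with 1 mM DL-isocitrate and 1 mM MgCl2 in 50 mM Tris pH 7.5. Includes 10 mM phenylhydrazine-HCl to trap product. Inhibitor tested at varying concentrations to give IC50. Four separate measurements; errors are standard deviations.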

[2] = system: Mycobacterium tuberculosis; experiment: Binding affinity to wild type N-terminal polyhis-tagged TEV protease cleavage site fused Mycobacterium tuberculosis ICL1 expressed in Escherichia coli BL21 (DE3) assessed as compound-protein covalent adduct formation by measuring molecular mass at 1 mM after 12 hrs in presence of MgCl2 by LC-MS analysis
[3] = system: Mycobacterium tuberculosis; experiment: Binding affinity to wild type N-terminal polyhis-tagged TEV protease cleavage site fused Mycobacterium tuberculosis ICL1 (Ala170-Lys197) expressed in Escherichia coli BL21 (DE3) assessed as covalent adduct formation at 1 mM incubated overnight in presence of Mg2+ followed by trypsin protease digestion by tandem mass spectrometry analysis; conditions: time 12.0 hrs
[4] = system: Mycobacterium tuberculosis; experiment: Binding affinity to recombinant Mycobacterium tuberculosis CDC1551 ICL2 (Cys215-Arg233) expressed in Escherichia coli BL21 (DE3) LOBSTR assessed as covalent adduct formation at 1 mM incubated overnight in presence of Mg2+ followed by trypsin protease digestion by tandem mass spectrometry analysis; conditions: time 12.0 hrs
[5] = system: Mycobacterium tuberculosis; experiment: Binding affinity to wild type N-terminal polyhis-tagged TEV protease cleavage site fused Mycobacterium tuberculosis ICL1 expressed in Escherichia coli BL21 (DE3) assessed as compound-protein covalent adduct formation at 1 mM in absence of Mg2+ by LC-MS analysis
[6] = Binding affinity to wild type N-terminal polyhis-tagged TEV protease cleavage site fused Mycobacterium tuberculosis ICL1 expressed in Escherichia coli BL21 (DE3) in presence of MgCl2 by NMR binding analysis
[7] = Binding affinity to wild type N-terminal polyhis-tagged TEV protease cleavage site fused Mycobacterium tuberculosis ICL1 expressed in Escherichia coli BL21 (DE3) in absence of Mg2+ by NMR binding analysis
[8] = system: Mycobacterium tuberculosis; experiment: (§1) Binding affinity to wild type N-terminal polyhis-tagged TEV protease cleavage site fused Mycobacterium tuberculosis ICL1 expressed in Escherichia coli BL21 (DE3) assessed as covalent adduct formation at 1 mM measured after 75 mins in presence of Mg2+ by LC-MS/MS analysis relative to control
[9] = system: Mycobacterium tuberculosis; experiment: Binding affinity to wild type N-terminal polyhis-tagged TEV protease cleavage site fused Mycobacterium tuberculosis ICL1 expressed in Escherichia coli BL21 (DE3) assessed as covalent adduct formation at 1 mM measured after 5 hrs in presence of Mg2+ by LC-MS/MS analysis relative to control
[10] = system: Mycobacterium tuberculosis; experiment: as §1, with “1 min” for “75 mins”, “Mg2+ and glyoxylate” for “Mg2+”
[11] = Binding affinity to wild type N-terminal polyhis-tagged TEV protease cleavage site fused Mycobacterium tuberculosis ICL1 expressed in Escherichia coli BL21 (DE3) in presence of Mg2+ and glyoxylate by NMR binding analysis
[12] = Binding affinity to wild type N-terminal polyhis-tagged TEV protease cleavage site fused Mycobacterium tuberculosis ICL1 expressed in Escherichia coli BL21 (DE3) in presence of glyoxylate by NMR binding analysis
[13] = system: Mycobacterium tuberculosis; experiment: Binding affinity to wild type N-terminal polyhis-tagged TEV protease cleavage site fused Mycobacterium tuberculosis ICL1 expressed in Escherichia coli BL21 (DE3) assessed as covalent adduct formation in presence of glyoxylate by NMR binding analysis

## O=C(O)C/C(=C\c1ccccc1)C(=O)O
[1]
  IC50: 2600 µM

## O=C(O)/C=C(/CC(=O)O)C(=O)O
[1]
  IC50: 5200 µM

## C=C(CC(=O)OC)C(=O)OC
[1]
  IC50: > 10000 µM

## C/C=C(\CC(=O)OC)C(=O)OC
[1]
  IC50: > 10000 µM

## C/C=C(\CC(=O)O)C(=O)O
[1]
  IC50: 3100 µM

## O=C(O)/C=C(\CC(=O)O)C(=O)O [ACONITIC ACID]
[1]
  IC50: 5020 µM

## C=C(CC(=O)O)C(=O)O [ITACONATE]
[2]
  Activity: Active
[3]
  Activity: Active
[4]
  Activity: Active
[5]
  Activity: inactive
[6]
  Kd: 112 µM
[7]
  Kd: > 500 µM
[8]
  Activity: 50%
[9]
  Activity: 100%
[10]
  Activity: 100%
[11]
  Kd: 123 µM
[12]
  Kd: > 500 µM
[13]
  Activity: inactive
[1]
  IC50: 420 µM
